In the array DNA melting data of Ke et al. (doi:10.1101/2024.01.08.574731):

Tests used:
[1] = folding enthalpy; higher = less favourable; fluorescence melt of hairpins on a sequencing array, two-state fit; details: sodium 0.088 M
Summary of the method: (§1)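 Melting temperature and folding enthalpy were obtained by bootstrapped two-state fitting. Fits used Cy3 fluorescence of library hairpins with annealed Cy3 and quencher oligos on a sequenced MiSeq flow cell, imaged in 50 mM Na-HEPES pH 8.0, 25 mM NaCl in 2.5 °C steps up to 60 °C and normalised to pre-quench Cy3 and control constructs. Four replicates were combined by inverse-variance weighting, and fitted temperatures were raised by 9.35 °C to match UV melts.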

[2] = melting temperature; fluorescence melt of hairpins on a sequencing array, two-state fit, raised by 9.35 °C to match UV melts; details: sodium 0.088 M
Summary of the method: as §1

GCATGAGGAAACCCATGC (((((.(....).))))) showed a folding enthalpy [1] of -36.8 kcal/mol and a Tm [2] of 48.6 °C.
In the case of GATTACGAAAGTAAGATC ((((((....)))..))), the folding enthalpy [1] is reported as -16.2 kcal/mol and the Tm [2] is reported as 39 °C.
GGTTAGGAAACTAACC ((((((....)))))) showed a folding enthalpy [1] of -35.6 kcal/mol and a Tm [2] of 52.3 °C.
GTCCACGAAAGTGATGAC ((((((....)))..))) gave a folding enthalpy [1] of -14.8 kcal/mol and a Tm [2] of 39.4 °C.
With GCCATGCGAAAGCCGGGC (((..((....))..))) the folding enthalpy [1] was -26.1 kcal/mol and the Tm [2] was 55.3 °C.
Sequence AAGTGGAAACACTT (((((....))))) has a folding enthalpy [1] of -19.6 kcal/mol and a Tm [2] of 42 °C.
GCAGGCGCGAAAGCGTGC (((..(((....)))))) showed a folding enthalpy [1] of -13.3 kcal/mol and a Tm [2] of 49.4 °C.
GCAATGTCGAAAGACTGC (((..(((....)))))) showed a folding enthalpy [1] of -20.3 kcal/mol and a Tm [2] of 44.9 °C.
For GAGCGTGGAAACACGTTC ((.((((....)))).)), the folding enthalpy [1] was -24.7 kcal/mol and the Tm [2] was 52.5 °C.
For CGGTCGGAAACGACTCCG ((((((....)))..))), the folding enthalpy [1] was -13.3 kcal/mol and the Tm [2] was 33.9 °C.
For TGGGAGAAATCCCA (((((....))))), the folding enthalpy [1] was -19.5 kcal/mol and the Tm [2] was 40.7 °C.
GTCGGCGAAAGCCCCGAC ((((((....)))..))) gave a folding enthalpy [1] of -15.6 kcal/mol and a Tm [2] of 41.8 °C.
GAGTACGAAAGTAAACTC ((((((....)))..))) showed a folding enthalpy [1] of -26.2 kcal/mol and a Tm [2] of 35.9 °C.
Sequence GTTGTTGGAAACAATAGC (.(.(((....))).).) has a folding enthalpy [1] of -11.9 kcal/mol and a Tm [2] of 31.2 °C.
Sequence GTTAACCCGAAAGGGAAC (((..(((....)))))) has a folding enthalpy [1] of -12.2 kcal/mol and a Tm [2] of 25.9 °C.
GTTGCTGCGAAAGCAAAC (((..(((....)))))) gave a folding enthalpy [1] of -14.3 kcal/mol and a Tm [2] of 37.8 °C.
Sequence GCCTGGCGAAAGCGGGGC (((..((....))..))) has a folding enthalpy [1] of -27 kcal/mol and a Tm [2] of 64 °C.
In the case of GCAGTCGAAAGACTCTGC ((((((....)))..))), the folding enthalpy [1] is reported as -16.1 kcal/mol and the Tm [2] is reported as 41.8 °C.
Sequence GCACTGCGAAAGCATGGC ((..(((....)))..)) has a folding enthalpy [1] of -17.4 kcal/mol and a Tm [2] of 44.8 °C.
Sequence GATGGCGGAAACACCATC (((((.(....).))))) has a folding enthalpy [1] of -34.3 kcal/mol and a Tm [2] of 47.2 °C.
For GATCGACGTCTCGATC ((((((....)))))), the folding enthalpy [1] was -42.3 kcal/mol and the Tm [2] was 50 °C.
GATTGCGGAAACACAATC (((((.(....).))))) showed a folding enthalpy [1] of -28.9 kcal/mol and a Tm [2] of 41.6 °C.
GGTTGACCGAAAGGTACC (((..(((....)))))) showed a folding enthalpy [1] of -16.5 kcal/mol and a Tm [2] of 36.4 °C.
CATCGGAAACGATG (((((....))))) gave a folding enthalpy [1] of -25.8 kcal/mol and a Tm [2] of 53.5 °C.
Sequence GCTGGGCGAAAGCGCGGC ((.(.((....)).).)) has a folding enthalpy [1] of -33.2 kcal/mol and a Tm [2] of 64.1 °C.
GCAATGCGAAAGCCCTGC (((..((....))..))) showed a folding enthalpy [1] of -10.3 kcal/mol and a Tm [2] of 28.4 °C.
With GGGGGTTCGAAAGAACCC (((..(((....)))))) the folding enthalpy [1] was -7.33 kcal/mol and the Tm [2] was 58.9 °C.
Work on GCAACCCGAAAGGGCTGC (((.(((....))).))) yielded a folding enthalpy [1] of -44.6 kcal/mol and a Tm [2] of 60.6 °C.
For AGGTCGAAAGACCT (((((....))))), the folding enthalpy [1] was -22.1 kcal/mol and the Tm [2] was 67.4 °C.
For GCTGTGCGAAAGCCGAGC (((..((....))..))), the folding enthalpy [1] was -19 kcal/mol and the Tm [2] was 41.8 °C.
Sequence GATCAGGCAACTGATC ((((((....)))))) has a folding enthalpy [1] of -37.6 kcal/mol and a Tm [2] of 60.6 °C.
In the case of GCCGTCGAAAGACATGGC ((((((....)))..))), the folding enthalpy [1] is reported as -23.9 kcal/mol and the Tm [2] is reported as 52.1 °C.
Work on GCTTATCGAAAGATCAGC (((.(((....))).))) yielded a folding enthalpy [1] of -25.3 kcal/mol and a Tm [2] of 44 °C.
In the case of GCGATCGAAAGATATCGC ((((((....)))..))), the folding enthalpy [1] is reported as -29.2 kcal/mol and the Tm [2] is reported as 47 °C.
With GCAGGGGGAAACCTCTGC ((((.((....)).)))) the folding enthalpy [1] was -39.1 kcal/mol and the Tm [2] was 55 °C.
GCTAGGCGAAAGCCCTGC ((..(((....)))..)) showed a folding enthalpy [1] of -12.3 kcal/mol and a Tm [2] of 39.8 °C.
In the case of GACCTACGAAAGTAGTC (((.(((....)))))), the folding enthalpy [1] is reported as -17.3 kcal/mol and the Tm [2] is reported as 42.1 °C.
Work on GATCGTCAACACGATC ((((((....)))))) yielded a folding enthalpy [1] of -32.9 kcal/mol and a Tm [2] of 51.5 °C.
Work on GCTCCGCGAAAGCTGGGC ((.(.((....)).).)) yielded a folding enthalpy [1] of -21.5 kcal/mol and a Tm [2] of 44.9 °C.
In the case of GGTTACGAAAGTATCACC ((((((....)))..))), the folding enthalpy [1] is reported as -12.5 kcal/mol and the Tm [2] is reported as 28.2 °C.
With GTTGTCGAAAGACAAAAC ((((((....)))..))) the folding enthalpy [1] was -13.6 kcal/mol and the Tm [2] was 36.9 °C.
In the case of GATCGGATTACCGATC ((((((....)))))), the folding enthalpy [1] is reported as -38.7 kcal/mol and the Tm [2] is reported as 58.2 °C.
GCGCTACGAAAGTATCGC (((.(((....))).))) gave a folding enthalpy [1] of -42.1 kcal/mol and a Tm [2] of 53.9 °C.
GTCTCGGGAAACCAAGAC ((((.((....)).)))) showed a folding enthalpy [1] of -26.5 kcal/mol and a Tm [2] of 37.2 °C.
ATGGAGAAATCCAT (((((....))))) showed a folding enthalpy [1] of -14.6 kcal/mol and a Tm [2] of 36 °C.
For GATCCATTCGTGGATC ((((((....)))))), the folding enthalpy [1] was -41.1 kcal/mol and the Tm [2] was 55.3 °C.
With GTCTGGGGAAACCTAGGC (.((.((....)).)).) the folding enthalpy [1] was -19.8 kcal/mol and the Tm [2] was 34.8 °C.
For GGATTCCGAAAGGAGTCC (((.(((....))).))), the folding enthalpy [1] was -41.6 kcal/mol and the Tm [2] was 55.6 °C.
GATTCCCGAAAGGGGATC (((.(((....))).))) gave a folding enthalpy [1] of -36.3 kcal/mol and a Tm [2] of 57.3 °C.
For GATCTCGACAGAGATC ((((((....)))))), the folding enthalpy [1] was -41.9 kcal/mol and the Tm [2] was 66.8 °C.
With CGCAGACGGAAACGTGCG (((..(((....)))))) the folding enthalpy [1] was -22.6 kcal/mol and the Tm [2] was 49.3 °C.
Sequence GTCTGCCGAAAGGCGAC (((.(((....)))))) has a folding enthalpy [1] of -18.1 kcal/mol and a Tm [2] of 54.9 °C.
GTTGTACCGAAAGGTAAC (((..(((....)))))) showed a folding enthalpy [1] of -23.7 kcal/mol and a Tm [2] of 47.4 °C.
GCATTTCCGAAAGGATGC (((..(((....)))))) gave a folding enthalpy [1] of -21.6 kcal/mol and a Tm [2] of 38.4 °C.
Sequence GATGTAGAAATACATC ((((((....)))))) has a folding enthalpy [1] of -30.3 kcal/mol and a Tm [2] of 45.7 °C.
In the case of GCACAGCGAAAGCAGTGC ((((.((....)).)))), the folding enthalpy [1] is reported as -34.1 kcal/mol and the Tm [2] is reported as 69.2 °C.
Sequence GATACCGAAAGGTTGATC ((((((....)))..))) has a folding enthalpy [1] of -13.6 kcal/mol and a Tm [2] of 31.4 °C.
With GAACGCCCGAAAGGGTTC (((..(((....)))))) the folding enthalpy [1] was -10.8 kcal/mol and the Tm [2] was 30.3 °C.
Work on GCTCCCGGAAACGAGAGC ((((.((....)).)))) yielded a folding enthalpy [1] of -36.5 kcal/mol and a Tm [2] of 49.2 °C.
For GGCTCGCGAAAGCGGCC (((.(((....)))))), the folding enthalpy [1] was -19.2 kcal/mol and the Tm [2] was 66.5 °C.
For GGGGTTGCGAAAGCACCC (((..(((....)))))), the folding enthalpy [1] was -19 kcal/mol and the Tm [2] was 59.5 °C.
For GACGTGGGAAACTGCGTC ((((..(....)..)))), the folding enthalpy [1] was -24.6 kcal/mol and the Tm [2] was 47.6 °C.
In the case of GCTGCCGAAAGGCAGAGC ((((((....)))..))), the folding enthalpy [1] is reported as -10 kcal/mol and the Tm [2] is reported as 67.1 °C.
GGTTCCGAAAGGACGACC ((((((....)))..))) gave a folding enthalpy [1] of -15.8 kcal/mol and a Tm [2] of 37.4 °C.
Work on GTATTTGGAAACAGATAC ((((.((....)).)))) yielded a folding enthalpy [1] of -24.7 kcal/mol and a Tm [2] of 32.4 °C.
In the case of GAACGCGAAAGCGTTTTC ((((((....)))..))), the folding enthalpy [1] is reported as -11.6 kcal/mol and the Tm [2] is reported as 56.6 °C.
GTGATAGGAAACTACCAC (((.(((....))).))) gave a folding enthalpy [1] of -27.3 kcal/mol and a Tm [2] of 33.5 °C.
With GCGTACGAAAGTATGCGC ((((((....)))..))) the folding enthalpy [1] was -37.5 kcal/mol and the Tm [2] was 58.4 °C.
Work on GATCCGGGAACGGATC ((((((....)))))) yielded a folding enthalpy [1] of -33.4 kcal/mol and a Tm [2] of 66.1 °C.
